Screening results (PubChem)
Rows were chosen to be rich in hits. Some 2.3% of all compounds tested hit in one or more screens of this group.
PAFAH2 FP inh = inhibitors of human PAFAH2 | recombinant PAFAH2, FP-rhodamine activity probe, fluorescence polarization | inhibition, % at 3.39 µM | 340,000 tested, 0.99% active | AID 492956;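 active means inhibition above the mean over all tested compounds plus 3 SD, cut at about 30% in these data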;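 further: inhibitors block probe labeling of enzyme so polarization drops; 0% = enzyme with DMSO and 100% = wells lacking PAFAH2 protein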
PAFAH1B3 inh = blocks human PAF acetylhydrolase 1B catalytic subunit 3. Q15102. recombinant PAFAH1B3, FP-rhodamine probe, fluorescence polarization. 340,000 tested, 0.28% active. inhibition, % at 3.39 µM;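 active means inhibition above the screen-wide average of all tested compounds plus 3 SD, cut at about 25% in these data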;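 further: 0% = enzyme with DMSO only and 100% = wells lacking PAFAH1B3 protein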
Target sequence (Q15102 whole entry, looked up): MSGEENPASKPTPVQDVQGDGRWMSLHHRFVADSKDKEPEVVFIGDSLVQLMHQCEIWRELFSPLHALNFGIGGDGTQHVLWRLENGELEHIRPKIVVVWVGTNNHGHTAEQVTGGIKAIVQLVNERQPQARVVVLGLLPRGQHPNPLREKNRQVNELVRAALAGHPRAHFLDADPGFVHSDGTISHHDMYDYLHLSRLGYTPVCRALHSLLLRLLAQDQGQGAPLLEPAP
Apaf-1 inh = inhibitors of human Apaf-1 apoptosome; reconstituted apoptosome caspase-3 activity, DEVD-Rh110 fluorescence; AID 489030; 330,000 tested, 0.71% active; inhibition, % at 20 µM; active means inhibition of at least 40% at 20 µM;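 further: plate controls were DMSO wells for no effect and DEVD-CHO caspase inhibitor wells for full effect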
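System: reconstituted apoptosome with Apaf-1, cytochrome c, caspase-9, procaspase-3, dATP; Signal: Rh110 fluorescence intensity; Schedule: 30 min compound preincubation, 50 min activation, room temperature; Reagent: cytochrome c trigger plus (Z-DEVD)2-Rh110 caspase-3 substrate.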
TDP2 absorb = TDP2 (human) inhibition, absorbance primary screen; O95551; inhibition, % at 12.8 µM; AID 720702; recombinant TDP2, T5PNP hydrolysis, p-nitrophenol absorbance 415 nm; 370,000 tested, 0.34% active;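 active means inhibition above the mean of all tested compounds plus 3 SD, set per campaign, cut at about 25% in these data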;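 further: 0% = DMSO with enzyme and 100% = buffer with substrate but no TDP2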
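Assay system: recombinant human TDP2 / Reagent: T5PNP substrate at 5 mM, a TopII-DNA adduct mimic / Measured by: epi absorbance from released p-nitrophenol / Evaluation: % inhibition relative to enzyme-containing and enzyme-free wells / Control set: enzyme-free and DMSO wells / Replicates: each compound tested once, singlicate / Schedule: enzyme reaction with compound for 2 h at 37 °C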
PAFAH1B2 FP inh = PAFAH1B2 (human) inhibition. recombinant PAFAH1B2, FP-rhodamine activity probe, fluorescence polarization. inhibition, % at 3.39 µM. 340,000 tested, 1.2% active. AID 492953;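 active means inhibition above the mean of all tested compounds plus 3 SD, cut at about 24% in these data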;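 further: 0% = enzyme with DMSO and 100% = wells lacking PAFAH1B2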
Target sequence (P68402 whole entry, looked up): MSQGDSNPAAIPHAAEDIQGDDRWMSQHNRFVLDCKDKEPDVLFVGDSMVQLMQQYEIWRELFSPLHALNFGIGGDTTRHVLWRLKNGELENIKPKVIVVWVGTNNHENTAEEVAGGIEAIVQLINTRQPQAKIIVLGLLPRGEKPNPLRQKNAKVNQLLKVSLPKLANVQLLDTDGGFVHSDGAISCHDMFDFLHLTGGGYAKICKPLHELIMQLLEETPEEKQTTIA
* = called active by the depositor; i = inactive; . = no result given.

SMILES | PAFAH2 FP inh | PAFAH1B3 inh | Apaf-1 inh | TDP2 absorb | PAFAH1B2 FP inh
N#C/C(=C/c1ccc(O)c(O)c1)C(=O)NCc1ccc(Cl)cc1 | 35* | 12 | 6 | -4 | 53*
COc1ccc(CN[C@@H]2CC[C@@]34CCCN3C(=O)CCC[C@H]4C2)cc1OC | . | . | . | 10 | .
O=C(CCC(=O)N1CCN(S(=O)(=O)c2ccc(Cl)cc2)CC1)NC1CCCc2ccccc21 (stereo not drawn) | 3 | -2 | 11 | -9 | 26*
CN(Cc1nc(-c2cnccn2)no1)CC1(c2ccccc2)CC1(C)C (stereo not drawn) | -4 | 9 | -7 | -4 | 26*
O=C1c2c(O)ccc(O)c2C(=O)c2c(NCCNCCO)ccc(NCCNCCO)c21 | 0 | 4 | 78* | 6 | 3
O=C(O)c1ccccc1NS(=O)(=O)c1ccc(NNC(=S)Nc2ccc(OC(F)F)cc2)c([N+](=O)[O-])c1 | 70* | 56* | . | 5 | 60*
CC1=NN(c2ccccc2)C(=O)/C1=C/C=C/C=C/N(C)C | -53 | -39 | 25 | 8 | -29
O=C(c1ccc(Cl)c(Cl)c1)N1CCC(Oc2cccnc2)CC1 | . | . | . | -1 | .
CC(=O)c1ccc(NC(=S)Nc2cccc3cnccc23)cc1 | 5 | 6 | 96* | 20 | 2
Nc1ccccc1SCCS(=O)(=O)c1ccc(Cl)cc1 | 8 | 6 | 6 | -4 | 28*
Cc1cc(-c2ccccc2)c2ccc(NC(=O)C(C)(C)C)nc2n1 | -13 | 14 | 7 | -15 | 33*
Cc1cc(C(=O)N/N=C/c2c(C)n(C)c3ccccc23)n[nH]1 | 2 | -9 | -1 | -10 | 2
C[C@H]1[C@H](NC(=O)c2ccc(Cl)cc2)CC[C@@]23CCCN2C(=O)CCC[C@@H]13 | . | . | . | -2 | .
Brc1ccc(CN2CCSCC2)cc1 | 3 | -7 | -18 | -7 | 0
CC(=O)NN1C(=O)/C(=C/c2ccc(C(C)C)cc2)SC1=S | -3 | 7 | 15 | 0 | 42*
CC(=O)Nc1ccc(C(=O)OCC(=O)c2ccc(C)c([N+](=O)[O-])c2)cc1 | 33* | 4 | 19 | 1 | -2
O=C1CSC(c2ccc([N+](=O)[O-])cc2)N1C1CCCCC1 (stereo not drawn) | 4 | 1 | 6 | -18 | 27*
CCOC(=O)C1CCN(C(=O)C(Cc2ccc3c(c2)OCO3)NC(C)=O)CC1 (stereo not drawn) | . | . | . | 10 | .
O=C(COC(=O)C12CC3CC(CC(Br)(C3)C1)C2)NNC(=O)c1ccccc1 | 3 | 5 | 8 | 3 | 52*
C=CCC(CC=C)(NC(=O)c1ccccc1C)c1ccccc1 | 6 | 4 | 1 | -12 | 25*
Cc1cc(N)ccc1-n1nc2ccccc2n1 | -2 | 1 | -6 | 3 | 6
CCCCCCCCCCCCCC(=O)O | 12 | 14 | -2 | -3 | 35*
O=S1(=O)c2c(cccc2N2CCSCC2)Oc2ccccc2CN1Cc1cn(Cc2cccc(C(F)(F)F)c2)nn1 | . | . | . | -1 | .
COc1ccccc1/C=C/C(=O)OCC(=O)NCCC1=CCCCC1 | 25 | 10 | 15 | 3 | -5
Cc1ccccc1Cn1cc(COC(=O)NCC(C)C)nn1 | . | . | . | -6 | .
SMILES | PAFAH2 FP inh | PAFAH1B3 inh | Apaf-1 inh | TDP2 absorb | PAFAH1B2 FP inh
COc1ccc(C(=O)c2[nH]c(N)c(C(=O)c3ccccc3)c2-c2ccc(OC)c(OC)c2)cc1 | . | . | . | 0 | .
CN(C(=O)Cc1c(C(=O)O)n(C)c2ccccc12)c1ccc(Cl)cc1 | 4 | -4 | 2 | 0 | 50*
Cc1cc(O)c(C=O)c2c1C(=O)Oc1c(CO)c(O)c3c(c1O2)C(O)OC3=O (stereo not drawn) | 48* | 33* | -1 | . | 3
CC1(C)CC(=O)N(CC(=O)N2CCN(c3cccc(Cl)c3Cl)CC2)c2ccccc2S1(=O)=O | . | . | . | 5 | .
Cc1c(CN(C)C)c2c(n1C)C(=O)c1ccc(Br)cc1-2 | 6 | 17 | 6 | 3 | -4
CS(=O)(=O)N1CCC[C@]2(CC[C@H](CCC#N)O2)C1 | . | . | . | 2 | .
C[C@]12C=CC(=O)C=C1CC[C@@H]1C2=CC[C@]2(C)[C@@H](C(=O)CN3CCN(c4cc(N5CCCC5)nc(N5CCCC5)n4)CC3)CC[C@@H]12 | 6 | 11 | 87* | 4 | 0
Cc1cccn2c(=O)c3cc(C(=O)NC4CCCCC4)c(=N)n(Cc4ccccc4)c3nc12 | -4 | 3 | 57* | -21 | 4
O=C1OC[C@@H]2CCCN2C(=O)[C@H](CC(=O)N(CCO)Cc2ccccc2)C/C=C\C[C@H]1Cc1ccc(F)cc1 | 3 | 5 | 15 | 3 | 33*
COC(=O)c1ccc(=O)c2nc3/c(=C/O)c(O)cc(=O)c3[nH]c12 | 81* | 66* | . | 3 | 60*
COc1cccc(Cn2cc(COC(=O)NCC(C)C)nn2)c1 | . | . | . | 0 | .
COc1ccc(-n2nc(C(=O)NCC(=O)NC3CCCCCC3)c3ccccc3c2=O)c(OC)c1 | 2 | -2 | 48* | -5 | 2
CCCC[C@H]1C2CC(OC(=O)Nc3ccc(Cl)cc3)C(C2)[C@H]2CCCCN21 (stereo partly drawn) | . | . | . | 3 | .
Cc1ccc(-c2noc(CCC(=O)N3CCN(c4cccc(C(F)(F)F)c4)CC3)n2)cc1 | -6 | 14 | 42* | -6 | 17
Cc1ccc(OCC(O)Cn2c(=N)n(Cc3ccccc3)c3ccccc32)cc1 (stereo not drawn) | 5 | 11 | 2 | -2 | 1
O=C(CN1CCN(S(=O)(=O)c2ccc(Br)cc2)CC1)Nc1ccc(F)cc1 | 6 | 1 | 12 | 10 | 28*
CN1C(=O)/C(=C/c2ccc(-c3ccccc3[N+](=O)[O-])o2)SC1=Nc1ccc(Cl)c(C(=O)O)c1 | 31* | 23 | . | 6 | 16
COc1ccc(CNC(=O)COC(=O)CN2C(=O)C3CCCCC3C2=O)cc1 (stereo not drawn) | . | . | . | -13 | .
COc1cc(C(C)=O)ccc1OCC(=O)Nc1ccc(C)c(S(=O)(=O)N2CCCCCC2)c1 | 1 | -1 | 19 | -1 | 6
COC(=O)C1CN(CCc2ccccc2)CCS(=O)(=O)N1Cc1ccccc1 (stereo not drawn) | . | . | . | 5 | .
COc1ccc(/C=C/S(=O)(=O)NC2CCCC2)c(CNC(=O)OC(C)(C)C)c1 | . | . | . | 5 | .
O=C1NCCCC2c3cc(O)c4ccccc4c3OC12N1CCCCC1 (stereo not drawn) | . | . | 93* | 57* | .
C[C@H](O)[C@@H]1CN2CCc3c([nH]c4cccc(-c5ccccc5)c34)[C@@H]2C[C@@H]1N(C)C(=O)Nc1ccccc1 | . | . | . | -3 | .
COc1ccc2[nH]c(O)c(N=NC(=O)c3ccc(NS(=O)(=O)c4cccs4)cc3)c2c1 | 23 | 32* | -24 | -6 | 21
